TRPC6 inhibitor: mouse TRPC6 channel inhibitors, primary screen, cell-based, HEK293, membrane potential dye. Short transient receptor potential channel 6 (Mus musculus), Q61143. B-score at 10 µM. ACh-evoked depolarization; stronger effect = lower value. 1.1% of 310,000 active;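 active = B-score under library mean minus 3 SD, initial fluorescence not abnormally high, positive integrated signal ratio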;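 note: B-score derived from integrated fluorescence ratio over the kinetic read; more negative B-score means stronger inhibition of depolarization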
Kir21 block: inhibitors of mouse Kir2.1 inward-rectifier potassium channel; Inward rectifier potassium channel 2 (Mus musculus), P35561; HEK293-Kir2.1, FluxOR thallium flux fluorescence; stronger effect = lower value; B-score at 10 µM; 0.85% of 310,000 active;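 active = fluorescence ratio B-score at or below minus 3 SD of library scores, with starting-brightness B-score within 2 SD, cut at about -4.2 in these data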;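 note: channel flux triggered by added potassium and thallium sulfate stimulus; B-score of peak minus minimum fluorescence over baseline after thallium stimulus; more negative B-score means stronger Kir2.1 block with less thallium influx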
Target sequence (P35561 whole entry, looked up): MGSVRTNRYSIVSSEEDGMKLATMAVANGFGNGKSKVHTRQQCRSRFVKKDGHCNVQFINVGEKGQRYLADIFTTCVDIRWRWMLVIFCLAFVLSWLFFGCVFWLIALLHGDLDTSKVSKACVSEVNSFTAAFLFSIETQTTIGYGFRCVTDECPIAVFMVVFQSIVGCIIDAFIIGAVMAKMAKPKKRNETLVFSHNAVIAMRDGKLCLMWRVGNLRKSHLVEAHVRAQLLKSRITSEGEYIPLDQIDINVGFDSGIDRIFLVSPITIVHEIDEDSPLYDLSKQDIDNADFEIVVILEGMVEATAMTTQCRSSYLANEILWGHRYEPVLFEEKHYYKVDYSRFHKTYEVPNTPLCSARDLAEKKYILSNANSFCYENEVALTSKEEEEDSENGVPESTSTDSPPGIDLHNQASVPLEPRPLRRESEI
TRPC4 agonist: activators of mouse TRPC4 channel, primary screen, Fluo4 calcium, HEK293 TRPC4beta/mu-opioid cells. Short transient receptor potential channel 4 (Mus musculus), Q9QUQ5. Fluo4 calcium fluorescence; stronger effect = higher value. B-score at 10 µM. 0.49% of 310,000 active. AID 2237, 2010;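 active = B-score above 5 SD of library B-scores, and initial fluorescence ratio not above library mean plus 5 SD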;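 note: positive B-score marks a calcium rise read as TRPC4 activation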
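Material: TRPC4beta and mu-opioid receptor HEK293 stable cells | Incubation: 45 min room-temperature Fluo4 loading, 110 s read | Detection: Kinetic Fluo4 calcium fluorescence | Measure: Integrated baseline-normalised fluorescence ratio, converted to per-well B score | Benchmarks: Low control buffer alone, high control maximal DAMGO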
TRPC4 potent: positive allosteric modulators of TRPC4, primary screen, cell-based, mouse TRPC4beta, HEK293 mu-opioid, Fluo-4 calcium; AID 2227, 2009; 0.42% of 310,000 active; Short transient receptor potential channel 4 (Mus musculus), Q9QUQ5; B-score at 10 µM; DAMGO EC20, Fluo-4 Ca2+ flux; stronger effect = higher value;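 active = B-score of calcium response area above 5 SD of library B-scores, with initial fluorescence ratio within 5 SD of library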;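 note: B-score of integrated fluorescence ratio over time as area under calcium response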
TRPC4 block: inhibitors of mouse TRPC4 channel, primary screen, Fluo4 calcium, HEK293 TRPC4beta/mu-opioid cells | B-score at 10 µM | DAMGO-evoked Fluo4 calcium flux; stronger effect = lower value | AID 2247, 2010 | Short transient receptor potential channel 4 (Mus musculus), Q9QUQ5 | 0.39% of 300,000 active;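 active = B-score over 3 SD under the library average, no early fluorescence shift, positive overall ratio signal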
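Assay system: TRPC4beta/mu-opioid receptor HEK293 cell line; compound dosing: single concentration per test compound; detection: Fluo4 Ca2+ flux fluorescence; evaluation: per-well B score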
TRPC6 activator: mouse TRPC6 channel activators, primary screen, cell-based, HEK293, membrane potential dye; Short transient receptor potential channel 6 (Mus musculus), Q61143; HEK293-TRPC6 membrane potential dye fluorescence; stronger effect = higher value; B-score at 10 µM; 0.13% of 310,000 active; AID 2550, 2010;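 active = B-score of the integrated fluorescence ratio above library mean plus 3 SD, and starting fluorescence ratio within library mean plus 5 SD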;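 note: higher score means more depolarization so channel activation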
HEK293 MPD ctr: parental HEK293 membrane potential modulation, confirmation, counter-screen for TRPC6 modulator project, cell-based. membrane potential signal change, % at 10 µM. 51% of 2,400 active. shares compounds with TRPC6 inhibitor. AID 488924, 2010. membrane potential dye fluorescence;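 active = membrane potential signal moves up or down beyond 5 SD from buffer-only wells, on both duplicate plates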
HEK293 MPD ctr 2: parental HEK293 nonspecific activity of TRPC6 modulators, second screen. shares compounds with TRPC6 inhibitor. membrane potential dye fluorescence; after compound, maximal acetylcholine stimulation. inhibition, % at 10 µM. 14% of 2,400 active. AID 488926;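 active = membrane potential signal drops by more than 5 SD from the mean control signal, in both duplicate plates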;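 note: plate controls were acetylcholine ECmax control wells for no effect and buffer only wells for full effect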
TRPC4 ctr mod: TRPC4 modulation by TRPC6 hit compounds, confirmation, selectivity assay for TRPC6 modulator project, cell-based, HEK293 TRPC4/mu-opioid, membrane potential dye, mouse. shares compounds with TRPC6 inhibitor. membrane potential fluorescence. percent change from control (negative = decrease, positive = increase), % at 10 µM. 69% of 2,400 active. AID 488927, 2010;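 active = membrane potential signal moved up or down beyond 5 SD of buffer control wells, in both duplicate plates, actives on both sides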;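 note: plate controls were assay buffer wells for no effect and DAMGO maximal-effect wells for full effect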
TRPC4 ctr inh 2: second selectivity test of TRPC6 modulators against mouse TRPC4 | AID 488928 | inhibition, % at 10 µM | 55% of 2,400 active | shares compounds with TRPC6 inhibitor | HEK293 TRPC4/mu-opioid, membrane potential dye fluorescence; stimulated with maximal-effect DAMGO;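 active = drop in membrane potential signal beyond 5 SD of the control wells in both duplicate plates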;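 note: TRPC4 counter screen for TRPC6 hits run under conditions tuned for TRPC6 not TRPC4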
TRPC6 inh conf: mouse TRPC6 channel inhibitors, confirmation, HEK293 cells, membrane potential dye, duplicate; shares compounds with TRPC6 inhibitor; ACh-evoked depolarization; inhibition, % at 10 µM; 43% of 3,300 active; AID 488960, 2010;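 active = fluorescence ratio falls more than 5 SD below the full-stimulation control mean, in both duplicate runs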;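 note: integrated fluorescence ratio of peak minus minimum over baseline after agonist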
TRPC6 act confirm: mouse TRPC6 channel activators, confirmation, HEK293 cells, membrane potential dye, duplicate; shares compounds with TRPC6 inhibitor; HEK293-TRPC6 membrane potential dye fluorescence, FDSS; activation, % at 10 µM; 11% of 2,800 active;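 active = ratio signal rise beyond 5 SD above unstimulated control wells' mean, seen in both duplicate runs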;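 note: plate controls were buffer EC0 wells for no effect and acetylcholine ECmax response for full effect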
An asterisk follows results filed as active. Rows were chosen to be rich in hits. Some 2.9% of all compounds tested hit in one or more screens of this group.

What do the screens show for `CCc1ccc(NC(=O)Cc2c(C(=O)O)n(C)c3ccccc23)cc1`?
TRPC6 inhibitor: inactive; Kir21 block: 0.07; TRPC4 agonist: inactive; TRPC4 potent: inactive; TRPC4 block: inactive; TRPC6 activator: inactive

Results for COc1ccc(-c2nnc(N(C)C(=O)c3cccnc3)s2)cc1 ?
TRPC6 inhibitor: -5.21*; Kir21 block: -0.66; TRPC4 agonist: inactive; TRPC4 potent: inactive; TRPC4 block: inactive; TRPC6 activator: inactive; HEK293 MPD ctr: inactive; HEK293 MPD ctr 2: inactive; TRPC4 ctr mod: inactive; TRPC4 ctr inh 2: inactive; TRPC6 inh conf: inactive; TRPC6 act confirm: inactive

How did O=C(O)c1ccccc1N/N=C/c1cc(Br)cc(Br)c1O do in these assays?
TRPC6 inhibitor: -6.55*; Kir21 block: -0.77; TRPC4 agonist: inactive; TRPC4 potent: inactive; TRPC4 block: -9*; TRPC6 activator: inactive; HEK293 MPD ctr: inactive; HEK293 MPD ctr 2: inactive; TRPC4 ctr mod: -11.0%*; TRPC4 ctr inh 2: 74.5%*; TRPC6 inh conf: inactive; TRPC6 act confirm: inactive

Results for CN1CCN(c2ccc(S(=O)(=O)N3CCCCC3)cc2NC(=O)COc2ccc(F)cc2)CC1 ?
TRPC6 inhibitor: -5.9*; Kir21 block: -0.01; TRPC4 agonist: inactive; TRPC4 potent: 10*; TRPC4 block: inactive; TRPC6 activator: inactive; HEK293 MPD ctr: inactive; HEK293 MPD ctr 2: inactive; TRPC4 ctr mod: 10.5%*; TRPC4 ctr inh 2: 74.5%*; TRPC6 inh conf: inactive; TRPC6 act confirm: inactive

What do the screens show for `COc1cc(C=C2C(=O)c3ccccc3C2=O)ccc1O`?
TRPC6 inhibitor: inactive; Kir21 block: 0.99; TRPC4 agonist: inactive; TRPC4 potent: inactive; TRPC4 block: inactive; TRPC6 activator: inactive

How did O=c1[nH]c(SCc2ccccc2Cl)nc2c1CCC2 do in these assays?
TRPC6 inhibitor: inactive; Kir21 block: -0.32; TRPC4 agonist: inactive; TRPC4 potent: inactive; TRPC4 block: inactive; TRPC6 activator: inactive

What do the screens show for `Cc1cc(=O)n2nc(N3CCC(C(=O)NCC(C)c4ccccc4)CC3)sc2n1` (stereo not drawn)?
TRPC6 inhibitor: inactive; Kir21 block: 2.71; TRPC4 agonist: inactive; TRPC4 potent: inactive; TRPC4 block: inactive; TRPC6 activator: inactive

What do the screens show for `Cc1ccc(C(=O)C[n+]2cc(-c3ccc(C)cc3)n3c2CCCCC3)cc1`?
TRPC6 inhibitor: -5.44*; Kir21 block: -2.54; TRPC4 agonist: inactive; TRPC4 potent: inactive; TRPC4 block: inactive; TRPC6 activator: 11.6*; HEK293 MPD ctr: 265.0%*; HEK293 MPD ctr 2: inactive; TRPC4 ctr mod: 48.5%*; TRPC4 ctr inh 2: 42.0%*; TRPC6 inh conf: 51.0%*; TRPC6 act confirm: 90.0%*

What do the screens show for `CC/C(=N\NC(=O)c1nnn(-c2nonc2N)c1-c1cccs1)c1ccccc1`?
TRPC6 inhibitor: inactive; Kir21 block: -0.09; TRPC4 agonist: inactive; TRPC4 potent: inactive; TRPC4 block: inactive; TRPC6 activator: inactive

What do the screens show for `COc1cc(/C=C2\COC/C(=C\c3ccc(O)c(OC)c3)C2=O)ccc1O`?
TRPC6 inhibitor: inactive; Kir21 block: -1.16; TRPC4 agonist: inactive; TRPC4 potent: inactive; TRPC4 block: inactive; TRPC6 activator: inactive

What do the screens show for `COc1ccc(-n2nc(C(N)=O)nc2-c2ccccc2)cc1`?
TRPC6 inhibitor: -5.84*; Kir21 block: 0.43; TRPC4 agonist: inactive; TRPC4 potent: inactive; TRPC4 block: inactive; TRPC6 activator: inactive; HEK293 MPD ctr: inactive; HEK293 MPD ctr 2: inactive; TRPC4 ctr mod: inactive; TRPC4 ctr inh 2: inactive; TRPC6 inh conf: 47.5%*

What do the screens show for `COc1ccccc1C(=O)NCC(=O)NCCc1ccc(Cl)cc1`?
TRPC6 inhibitor: inactive; Kir21 block: -1.13; TRPC4 agonist: inactive; TRPC4 potent: inactive; TRPC4 block: inactive; TRPC6 activator: inactive

What do the screens show for `Cc1[nH]c2ccccc2c1/C=N/Nc1ccc([N+](=O)[O-])cc1`?
TRPC6 inhibitor: inactive; Kir21 block: -4.38; TRPC4 agonist: inactive; TRPC4 potent: inactive; TRPC4 block: inactive; TRPC6 activator: 11.5*; HEK293 MPD ctr: 143.5%*; HEK293 MPD ctr 2: inactive; TRPC4 ctr mod: 35.5%*; TRPC4 ctr inh 2: inactive; TRPC6 inh conf: inactive; TRPC6 act confirm: 56.0%*

How did CCCCn1c(=N)n(CC(=O)c2ccc(Br)s2)c2ccccc21 do in these assays?
TRPC6 inhibitor: inactive; Kir21 block: -0.25; TRPC4 agonist: inactive; TRPC4 potent: inactive; TRPC4 block: inactive; TRPC6 activator: inactive
